Three molecules from ChEMBL document CHEMBL1124429, “Heterocyclic analogues of benzamide antiarrhythmic agents” (J Med Chem, 1989) can be followed below.

The species named for data set [1] is Canis familiaris. As to the kind of experiment: Percent change from control in the functional refractory period (FRP) at 10 uM conc. on Canine ventricular muscle fibre.; value ranges from 11-23. Further details: species or system Canis lupus familiaris, Muscle tissue. In short, it runs like this: (§1)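 Canine right ventricular papillary muscle strips were superfused at 36 ± 0.5 °C with saline gassed with 95% O2/5% CO2. Diastolic threshold was found with 2-ms stimuli at 4000 ms cycle length, then pacing at 4× threshold for 60 min equilibration. FRP was measured at 1000 ms cycle length by S1-S2 premature stimulus after every tenth S1. Conduction time came from a bipolar electrogram. Various compound concentrations were tested, one compound per strip, with vehicle controls. Percent change from control was taken at 10 µM, or the maximum change with its concentration; for N ≥ 3, mean with range.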

The species named for data set [2] is Canis familiaris. Briefly: Maximum percent change in conduction time (CT) at 1 uM concentration tested on Canine ventricular muscle fibre. It counts as functional, Canis lupus familiaris, Muscle tissue. In short, it runs like this: as §1
For data set [3], the species on record is Canis familiaris. As to the kind of experiment: Maximum percent change in repolarization at 100 uM concentration on Canine Purkinje fibers.; value ranges from 14-20. It counts as functional, Canis lupus familiaris, Purkinje fiber. The method, boiled down: (§2)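 Isolated canine Purkinje fibers were superfused with physiological saline gassed with 95% O2/5% CO2 (pH 7.35–7.40) at 36 ± 0.5 °C. Paced at 1.0 Hz with 2-ms pulses at twice diastolic threshold. After up to 1 h stabilization, compounds were tested over 10^-8 to 10^-3 M, 30 min per concentration, one compound per fiber, with vehicle controls. Intracellular microelectrodes (3 M KCl) recorded Vmax and APD95; maximum percent change from control is reported with its concentration.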

Data set [4] is filed under the species Canis familiaris. Briefly: Percent change from control in the rate of rise of phase 0 of the action potential at 10 uM concentration on Canine Purkinje fibers.; value ranges from 0-2. Further details: species or system Canis lupus familiaris, Purkinje fiber. To be noted: dog, in vitro.
Data set [5] is filed under the species Canis familiaris. Briefly: Maximum percent change in functional refractory period (FRP) at 100 uM on Canine ventricular muscle fibre. More on the design: species or system Canis lupus familiaris, Muscle tissue. In short, it runs like this: as §1
The species entered for data set [6] is Canis familiaris. As to the kind of experiment: The maximum Percent change from control in the rate of rise of phase 0 of the action potential at 100 uM concentration on Canine Purkinje fibers. More on the design: species or system Canis lupus familiaris, Purkinje fiber. Particulars: dog. In short, it runs like this: (§3)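 Canine Purkinje fibers were held in oxygenated (95% O2–5% CO2) physiological saline, pH 7.35–7.40, at 36 ± 0.5 °C and paced at 1.0 Hz with 2-ms pulses at twice diastolic threshold. Intracellular microelectrodes (3 M KCl) recorded Vmax and APD95 simultaneously. After up to 1 h of stabilization, compounds were tested from 10^-8 to 10^-3 M with 30 min per concentration. One compound per fiber, with vehicle controls. For N ≥ 3, values are the mean with the range.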

The species entered for data set [7] is Canis familiaris. As to the kind of experiment: The maximum percent change in action potential (Vmax ) at concentration observed (0.1 uM ) was tested on Canine Purkinje fibers. More on the design: species or system Canis lupus familiaris, Purkinje fiber. To be noted: dog, in vitro. In short, it runs like this: as §3
The species entered for data set [8] is Canis familiaris. As to the kind of experiment: Maximum percent change in conduction time (CT) at 0.1 uM concentration tested on Canine ventricular muscle fibre. It counts as functional, Canis lupus familiaris, Muscle tissue. In short, it runs like this:
as §1

The species entered for data set [9] is Canis familiaris. Briefly: Percent change from control in conduction time (CT) at 10 uM concentration tested on Canine ventricular muscle fibre.; value ranges from -11.0-0. It is filed as functional, Canis lupus familiaris, Muscle tissue. In short, it runs like this:
as §1

For data set [10], the species on record is Canis familiaris. Briefly: The maximum Percent change from control in the rate of rise of phase 0 of the action potential at 1 uM concentration on Canine Purkinje fibers. To be noted: dog. Further details: species or system Canis lupus familiaris, Purkinje fiber. In short, it runs like this: as §3
For data set [11], the species on record is Canis familiaris. Briefly: Maximum percent change in functional refractory period (FRP) at 10 uM on Canine ventricular muscle fibre. More on the design: species or system Canis lupus familiaris, Muscle tissue. The method, boiled down:
as §1

For data set [12], the species on record is Canis familiaris. Briefly: Percent change in repolarization at 10 Purkinje fibers; value ranges from -3.0-7.0. It is filed as functional, Canis lupus familiaris, Purkinje fiber. In short, it runs like this: as §3
The species named for data set [13] is Canis familiaris. As to the kind of experiment: Maximum percent change in conduction time (CT) at 100 uM concentration tested on Canine ventricular muscle fibre. It counts as functional, Canis lupus familiaris, Muscle tissue. In short, it runs like this:
as §1

The species entered for data set [14] is Canis familiaris. As to the kind of experiment: Maximum percent change in repolarization at 100 uM concentration on Canine Purkinje fibers. It is filed as functional, Canis lupus familiaris, Purkinje fiber. In short, it runs like this: as §2
For data set [15], the species on record is Canis familiaris. Briefly: Percent change from control in the functional refractory period (FRP) at 10 uM conc. on Canine ventricular muscle fibre. Further details: species or system Canis lupus familiaris, Muscle tissue. In short, it runs like this:
as §1

For data set [16], the species on record is Cavia porcellus. Briefly: Concentration of compound which gives a 20% decrease in contractile force was tested from individual experiments on papillary muscle of guinea pig, activity was expressed as EC-20. It is filed as functional. To be noted: Muscle tissue. In short, it runs like this:
(§4)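 Contractile force measured in an isolated cardiac muscle preparation. Value is the concentration giving a 20% decrease in force of contraction. NR marks that this decrease was not reached. Values come from individual experiments; for N ≥ 3, the mean is given with the range.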

For data set [17], the species on record is Canis familiaris. Briefly: Percent change in repolarization at 10 Purkinje fibers.; value ranges from 5-16. It is filed as functional, Canis lupus familiaris, Purkinje fiber. The method, boiled down: as §3
The species named for data set [18] is Canis familiaris. As to the kind of experiment: Maximum percent change in functional refractory period (FRP) at 1 uM on Canine ventricular muscle fibre. Further details: species or system Canis lupus familiaris, Muscle tissue. In short, it runs like this: as §1
For data set [19], the species on record is Canis familiaris. As to the kind of experiment: Maximum Percent change from control in the rate of rise of phase 0 of the action potential at 30 uM concentration on Canine Purkinje fibers. Further details: species or system Canis lupus familiaris, Purkinje fiber. Particulars: dog, in vitro. In short, it runs like this: as §2
The species named for data set [20] is Canis familiaris. As to the kind of experiment: Percent change from control in the rate of rise of phase 0 of the action potential at 10 uM concentration on Canine Purkinje fibers. More on the design: species or system Canis lupus familiaris, Purkinje fiber. Particulars: dog, in vitro.
The species entered for data set [21] is Canis familiaris. Briefly: Maximum Percent change from control in the rate of rise of phase 0 of the action potential at 10 uM concentration on Canine Purkinje fibers. It is filed as functional, Canis lupus familiaris, Purkinje fiber. Particulars: dog, in vitro. The method, boiled down: as §2
Data set [22] is filed under the species Canis familiaris. Briefly: Percent change from control in conduction time (CT) at uM concentration tested on Canine ventricular muscle fibre.; M is minimal(<10% change in CT). It counts as functional. Particulars: Canis lupus familiaris; Muscle tissue. The method, boiled down: as §1
The species entered for data set [23] is Canis familiaris. Briefly: Maximum percent change in repolarization at 10 uM concentration on Canine Purkinje fibers. It is filed as functional, Canis lupus familiaris, Purkinje fiber. In short, it runs like this: as §2
The species entered for data set [24] is Canis familiaris. As to the kind of experiment: Percent change from control in the functional refractory period (FRP) at 10 uMconc. on Canine ventricular muscle fibre.; value ranges from -4-17. More on the design: species or system Canis lupus familiaris, Muscle tissue.
The species entered for data set [25] is Canis familiaris. As to the kind of experiment: Percent change in repolarization at 10 Purkinje fibers.; value ranges from 0-25. It is filed as functional, Canis lupus familiaris, Purkinje fiber. In short, it runs like this:
as §3

Data set [26] is filed under the species Canis familiaris. As to the kind of experiment: Percent change from control in the rate of rise of phase 0 of the action potential at 10 uM concentration on Canine Purkinje fibers.; value ranges from -32-3. Further details: species or system Canis lupus familiaris, Purkinje fiber. To be noted: dog, in vitro.
The species entered for data set [27] is Canis familiaris. As to the kind of experiment: Percent change from control in conduction time (CT) at 10 uM concentration tested on Canine ventricular muscle fibre.; M is minimal(<10% change in CT). It counts as functional. Particulars: Canis lupus familiaris, Muscle tissue. The method, boiled down: as §1
The species named for data set [28] is Canis familiaris. Briefly: Maximum percent change in conduction time (CT) at 10 uM concentration tested on Canine ventricular muscle fibre. It is filed as functional, Canis lupus familiaris, Muscle tissue. The method, boiled down: as §1
The species named for data set [29] is Cavia porcellus. Briefly: Concentration of compound ( ) which gives a 20% decrease in contractile force was tested on papillary muscle of guinea pig, activity was expressed as EC-20. It counts as functional. To be noted: Muscle tissue. The method, boiled down: as §4
Data set [30] is filed under the species Canis familiaris. As to the kind of experiment: Maximum percent change in functional refractory period (FRP) at 0.1 uM on Canine ventricular muscle fibre. More on the design: species or system Canis lupus familiaris, Muscle tissue. In short, it runs like this: as §1
For data set [31], the species on record is Canis familiaris. As to the kind of experiment: Maximum percent change in repolarization at 30 uM concentration on Canine Purkinje fibers. It counts as functional, Canis lupus familiaris, Purkinje fiber. The method, boiled down:
as §2

The species named for data set [32] is Canis familiaris. As to the kind of experiment: Maximum Percent change from control in the rate of rise of phase 0 of the action potential at 100 uM concentration on Canine Purkinje fibers. More on the design: species or system Canis lupus familiaris, Purkinje fiber. In short, it runs like this:
as §2

Each structure is given as a SMILES string.

As for `CCN(CC)CCNC(=O)c1ccc(NC(C)=O)cc1` [ACECAINIDE], the results for the FRP in the data set filed under Canis familiaris [1], in the data set listed under Canis familiaris [5] and in the data set filed under Canis familiaris [11] were 16.8%, 31% and 23%, respectively. Moreover, the CT in the data set listed under Canis familiaris [2] is -9%; in the data set filed under Canis familiaris [8], -11%; in the data set listed under Canis familiaris [9], -9.7%; in the data set listed under Canis familiaris [13] it was 6%. Besides, the APD95 in the data set listed under Canis familiaris [3] is recorded as 16.3%; in the data set filed under Canis familiaris [12], 3%. Moreover, the Vmax came out at 1% in the data set listed under Canis familiaris [4], 5% in the data set listed under Canis familiaris [6], 6% in the data set filed under Canis familiaris [7] and 2% in the data set filed under Canis familiaris [10].

For the molecule `CCN(CC)CCCNC(=O)c1cc2ccccc2[nH]1`, the APD95 is recorded as -14% in the data set listed under Canis familiaris [14], 9.6% in the data set filed under Canis familiaris [17] and 16% in the data set listed under Canis familiaris [23]. For the same molecule, the FRP in the data set filed under Canis familiaris [15] and in the data set filed under Canis familiaris [18] was 5% in each case. Besides, the 20% effect level in the data set filed under Cavia porcellus [16] (EC20) was put at 26 µM. Also, the Vmax is -13% in the data set filed under Canis familiaris [19], -7% in the data set filed under Canis familiaris [20] and -13% in the data set listed under Canis familiaris [21]. For the same molecule, the CT entry in the data set filed under Canis familiaris [22] is “Minimal”; in the data set listed under Canis familiaris [13] it was -11%.

As to `CCN(CC)CCCNC(=O)c1[nH]c(C)c(C)c1C`, the CT was 6% in the data set filed under Canis familiaris [2], “Minimal” in the data set filed under Canis familiaris [27], -9% in the data set filed under Canis familiaris [28] and 8% in the data set filed under Canis familiaris [13]. The FRP is 5.7% in the data set filed under Canis familiaris [24], 28% in the data set listed under Canis familiaris [5] and 4% in the data set filed under Canis familiaris [30]. For the same molecule, the APD95 was -5% in the data set listed under Canis familiaris [14], 8.3% in the data set filed under Canis familiaris [25], 26% in the data set listed under Canis familiaris [31] and 7% in the data set listed under Canis familiaris [23]. Further, in the data set filed under Canis familiaris [26], the Vmax was -14.3%. For the same molecule, the EC20 (in general, the point of the concentration-response curve where the effect stands at 20%) in the data set filed under Cavia porcellus [29] amounted to 50 µM. For the same molecule, the “Vmax (uM)” value in the data set filed under Canis familiaris [32] was -15%.
